Common to all, as to assay type: functional
Substrate in data set [1]: CCCCc1ccc(-c2ccccc2OCC(=O)Nc2ccc3c(C)c(CC(=O)O)c(=O)oc3c2)c(F)c1F
The experiment in a line: (§1) Activity of cathepsin S assessed as substrate cleavage efficiency. The method, boiled down: (§2)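 Cathepsin S at 37 °C in pH 6.1 100 mM sodium phosphate, 100 mM NaCl, 1 mM DTT, 1 mM EDTA, 0.001% Tween-20. AMCA substrate added from DMSO at ≥6-fold below its K_M. Run in duplicate with and without enzyme. Fluorescence (ex 370/em 455 nm) read over up to 15 min. Slope gave V_max/K_M; k_cat/K_M used AMCA calibration and E-64c-titrated enzyme concentration.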

Substrate in data set [2]: CCCc1ccc(-c2ccccc2OCC(=O)Nc2ccc3c(C)c(CC(=O)O)c(=O)oc3c2)c(F)c1F
The description is as §1. The method, boiled down:
as §2

Substrate in data set [3]: CCc1ccc(-c2ccccc2OCC(=O)Nc2ccc3c(C)c(CC(=O)O)c(=O)oc3c2)c(F)c1F
The data set is described as §1. The method, boiled down:
as §2

Substrate in data set [4]: COc1ccc(-c2ccccc2OCC(=O)Nc2ccc3c(C)c(CC(=O)O)c(=O)oc3c2)c(F)c1F
The description is as §1. The method, boiled down:
as §2

Substrate in data set [5]: Cc1c(CC(=O)O)c(=O)oc2cc(NC(=O)COc3ccccc3-c3ccc(CC(C)C)c(F)c3F)ccc12
The description is as §1. The method, boiled down:
as §2

Substrate in data set [6]: Cc1c(CC(=O)O)c(=O)oc2cc(NC(=O)COc3ccccc3-c3ccc(CC4CCCCC4)c(F)c3F)ccc12
The description is as §1. The method, boiled down:
as §2

Substrate in data set [7]: Cc1c(CC(=O)O)c(=O)oc2cc(NC(=O)COc3ccccc3-c3ccc(F)c(F)c3F)ccc12
Described as §1. The method, boiled down: as §2

This note sets out measurements from ChEMBL document CHEMBL1143066, “Characterization and optimization of selective, nonpeptidic inhibitors of cathepsin S with an unprecedented binding mode” (J Med Chem, 2007).

B1: Cathepsin S (Homo sapiens), P25774 (protein)
chain: MKRLVCVLLVCSSAVAQLHKDPTLDHHWHLWKKTYGKQYKEKNEEAVRRLIWEKNLKFVMLHNLEHSMGMHSYDLGMNHLGDMTSEEVMSLMSSLRVPSQWQRNITYKSNPNRILPDSVDWREKGCVTEVKYQGSCGACWAFSAVGALEAQLKLKTGKLVSLSAQNLVDCSTEKYGNKGCNGGFMTTAFQYIIDNKGIDSDASYPYKAMDQKCQYDSKYRAATCSKYTELPYGREDVLKEAVANKGPVSVGVDARHPSFFLYRSGVYYEPSCTQNVNHGVLVVGYGDLNGKEYWLVKNSWGHNFGEEGYIRMARNKGNHCGIASFPSYPEI
B1: the kcat/Km was 85000 M⁻¹ s⁻¹ in data set [1]; 145000 M⁻¹ s⁻¹ in data set [2]; 25900 M⁻¹ s⁻¹ in data set [3]; 2700 M⁻¹ s⁻¹ in data set [4]; 288000 M⁻¹ s⁻¹ in data set [5]; 15700 M⁻¹ s⁻¹ in data set [6]. Further, in data set [7], the specificity constant (kcat/Km) worked out at 27000 M⁻¹ s⁻¹.

By kcat/Km is commonly meant the second-order rate constant that governs catalysis at low substrate concentration.
